Test results from ChEMBL document CHEMBL3525900, “Pharmacokinetics, distribution, and metabolism of [14C]sunitinib in rats, monkeys, and humans” (Drug Metab Dispos, 2012).

Experiments:
Spleen [1] = experiment: Drug concentration in female Lister Hooded pigmented rat spleen assessed as radioactivity per gram of tissue at 20 mg/kg administered as single dose via gastric gavage measured after 72 hrs by autoradiographic analysis; assay type: ADME, organism-based; design: dose 20 mg/kg, dosed compound name [14C]Sunitinib; conditions: in vivo, po
How it was run: (§1)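 Lister Hooded (pigmented) rats, ca 7-8 weeks old, acclimated 7 days, given [14C]sunitinib L-malate by gastric gavage at 20 mg/kg (15 mg freebase/kg, 100 µCi/kg). One male and one female killed by CO2 at 24, 72, 168 and 336 h. Carcasses frozen in solid CO2/hexane and embedded in frozen cellulose. 30 µm sagittal cryosections were freeze-dried. Tissue radioactivity measured by quantitative whole-body autoradiography against calibration standards, with background subtracted.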

Liver [2] = experiment: Drug concentration in male albino rat liver assessed as radioactivity per gram of tissue at 20 mg/kg administered as single dose via gastric gavage measured after 6 hrs by autoradiographic analysis; assay type: ADME, organism-based; design: dose 20 mg/kg, dosed compound name [14C]Sunitinib; conditions: in vivo, po
[3] = Drug concentration in female albino rat bladder assessed as radioactivity per gram of tissue at 20 mg/kg administered as single dose via gastric gavage measured after 72 hrs by autoradiographic analysis; assay type: ADME, organism-based, Urinary bladder; design: dose 20 mg/kg, dosed compound name [14C]Sunitinib; conditions: in vivo, po
How it was run: (§2)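 Sprague Dawley (albino) rats, ca 7-8 weeks old, received a single gastric-gavage dose of [14C]sunitinib L-malate at 20 mg/kg (15 mg freebase/kg, 100 µCi/kg). One animal per sex killed by CO2 at 3, 6, 24, 72 and 168 h, then frozen in CO2/hexane. 30 µm sagittal sections were cut and freeze-dried. Radioactivity per gram quantified by whole-body autoradiography using regression against standards. LOQ 0.04–0.06 µg freebase equiv/g.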

Rattus norvegicus = experiment: Total drug recovery in female Sprague-Dawley rat at 15 mg/kg, po administered as single dose during 0 to 72 hrs by liquid scintillation counting; assay type: ADME, organism-based; design: dose 15 mg/kg, dosed compound name [14C]Sunitinib, route oral; conditions: in vivo
Adrenal [4] = experiment: Drug concentration in male albino rat adrenal assessed as radioactivity per gram of tissue at 20 mg/kg administered as single dose via gastric gavage measured after 24 hrs by autoradiographic analysis; assay type: ADME, organism-based; design: dose 20 mg/kg, dosed compound name [14C]Sunitinib; conditions: in vivo, po
Small intestine = experiment: Drug concentration in male Lister Hooded pigmented rat small intestine assessed as radioactivity per gram of tissue at 20 mg/kg administered as single dose via gastric gavage measured after 168 hrs by autoradiographic analysis; assay type: ADME, organism-based; design: dose 20 mg/kg, dosed compound name [14C]Sunitinib; conditions: in vivo, po
[5] = Drug concentration in female Lister Hooded pigmented rat eye assessed as radioactivity per gram of tissue at 20 mg/kg administered as single dose via gastric gavage measured after 24 hrs by autoradiographic analysis; assay type: ADME, organism-based; design: dose 20 mg/kg, dosed compound name [14C]Sunitinib; conditions: in vivo, po; how it was run: as §1
Thymus [6] = experiment: Drug concentration in female albino rat thymus assessed as radioactivity per gram of tissue at 20 mg/kg administered as single dose via gastric gavage measured after 3 hrs by autoradiographic analysis; assay type: ADME, organism-based; design: dose 20 mg/kg, dosed compound name [14C]Sunitinib; conditions: in vivo, po
[7] = Drug concentration in male albino rat eye assessed as radioactivity per gram of tissue at 20 mg/kg administered as single dose via gastric gavage measured after 24 hrs by autoradiographic analysis; assay type: ADME, organism-based; design: dose 20 mg/kg, dosed compound name [14C]Sunitinib; conditions: in vivo, po
[8] = Drug concentration in female albino rat lymph node assessed as radioactivity per gram of tissue at 20 mg/kg administered as single dose via gastric gavage measured after 6 hrs by autoradiographic analysis; assay type: ADME, organism-based; design: dose 20 mg/kg, dosed compound name [14C]Sunitinib; conditions: in vivo, po
How it was run: (§3)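 Sprague Dawley albino rats, ca 7-8 weeks old, dosed once by gastric gavage with [14C]sunitinib L-malate (15 mg freebase/kg, 100 µCi/kg). One male and one female killed by CO2 at 3, 6, 24, 72 and 168 h. Carcasses frozen in solid CO2/hexane, embedded and cut into 30 µm sagittal sections, then freeze-dried. Radioactivity quantified by whole-body autoradiography against standards by regression, background subtracted.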

[9] = Drug concentration in male Lister Hooded pigmented rat pituitary gland assessed as radioactivity per gram of tissue at 20 mg/kg administered as single dose via gastric gavage measured after 168 hrs by autoradiographic analysis; assay type: ADME, organism-based; design: dose 20 mg/kg, dosed compound name [14C]Sunitinib; conditions: in vivo, po
Zone of skin = experiment: Drug concentration in male albino rat abdomen skin assessed as radioactivity per gram of tissue at 20 mg/kg administered as single dose via gastric gavage measured after 3 hrs by autoradiographic analysis; assay type: ADME, organism-based; design: dose 20 mg/kg, dosed compound name [14C]Sunitinib; conditions: in vivo, po
[10] = Drug concentration in male albino rat salivary gland assessed as radioactivity per gram of tissue at 20 mg/kg administered as single dose via gastric gavage measured after 3 hrs by autoradiographic analysis; assay type: ADME, organism-based; design: dose 20 mg/kg, dosed compound name [14C]Sunitinib; conditions: in vivo, po
Lung = experiment: Drug concentration in female albino rat lung assessed as radioactivity per gram of tissue at 20 mg/kg administered as single dose via gastric gavage measured after 6 hrs by autoradiographic analysis; assay type: ADME, organism-based; design: dose 20 mg/kg, dosed compound name [14C]Sunitinib; conditions: in vivo, po; how it was run: as §3
Spleen [11] = experiment: Drug concentration in male albino rat spleen assessed as radioactivity per gram of tissue at 20 mg/kg administered as single dose via gastric gavage measured after 72 hrs by autoradiographic analysis; assay type: ADME, organism-based; design: dose 20 mg/kg, dosed compound name [14C]Sunitinib; conditions: in vivo, po
Adrenal [12] = experiment: Drug concentration in female albino rat adrenal assessed as radioactivity per gram of tissue at 20 mg/kg administered as single dose via gastric gavage measured after 72 hrs by autoradiographic analysis; assay type: ADME, organism-based; design: dose 20 mg/kg, dosed compound name [14C]Sunitinib; conditions: in vivo, po; how it was run: as §2
Brain = experiment: Drug concentration in female albino rat brain assessed as radioactivity per gram of tissue at 20 mg/kg administered as single dose via gastric gavage measured after 3 hrs by autoradiographic analysis; assay type: ADME, organism-based; design: dose 20 mg/kg, dosed compound name [14C]Sunitinib; conditions: in vivo, po; how it was run: as §2
[13] = Drug recovery in urine of male cynomolgus monkey at 6 mg/kg, po administered as single dose during 0 to 336 hrs by liquid scintillation counting; assay type: ADME, organism-based, Macaca fascicularis; design: dose 6 mg/kg, dosed compound name [14C]Sunitinib, route oral; conditions: in vivo
Cynomolgus monkey [14] = experiment: Drug recovery in cage residue of female cynomolgus monkey at 6 mg/kg, po administered as single dose during 0 to 336 hrs by liquid scintillation counting; assay type: ADME, organism-based, Macaca fascicularis; design: dose 6 mg/kg, dosed compound name [14C]Sunitinib, route oral; conditions: in vivo
Cynomolgus monkey [15] = experiment: Tmax as total radioactivity in male cynomolgus monkey plasma at 6 mg/kg, po administered as single dose by LC/MS/MS analysis; assay type: ADME, organism-based, Macaca fascicularis; design: dose 6 mg/kg, dosed compound name [14C]Sunitinib, route oral; conditions: in vivo
Cynomolgus monkey [16] = experiment: Cmax as total radioactivity in male cynomolgus monkey plasma at 6 mg/kg, po administered as single dose by LC/MS/MS analysis; assay type: ADME, organism-based, Macaca fascicularis; design: dose 6 mg/kg, dosed compound name [14C]Sunitinib, route oral; conditions: in vivo
How it was run: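 Cynomolgus monkeys of both sexes received one oral gavage of [14C]sunitinib L-malate at 6 mg/kg (37 µCi/kg). Femoral-vein blood was taken into heparin from 0.5 to 336 h. Plasma was kept cold and protected from light, then stored at -80 °C. Total radioactivity was by scintillation counting and sunitinib by methanol-extraction LC-MS-MS. Cmax was from raw data, t½ from the log-linear terminal slope, AUC(0-∞) by linear trapezoidal rule.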

Spinal cord = experiment: Drug concentration in male albino rat spinal cord assessed as radioactivity per gram of tissue at 20 mg/kg administered as single dose via gastric gavage measured after 3 hrs by autoradiographic analysis; assay type: ADME, organism-based; design: dose 20 mg/kg, dosed compound name [14C]Sunitinib; conditions: in vivo, po
Liver [17] = experiment: Drug concentration in female albino rat liver assessed as radioactivity per gram of tissue at 20 mg/kg administered as single dose via gastric gavage measured after 3 hrs by autoradiographic analysis; assay type: ADME, organism-based; design: dose 20 mg/kg, dosed compound name [14C]Sunitinib; conditions: in vivo, po; how it was run: as §3
Kidney [18] = experiment: Drug concentration in female albino rat kidney assessed as radioactivity per gram of tissue at 20 mg/kg administered as single dose via gastric gavage measured after 6 hrs by autoradiographic analysis; assay type: ADME, organism-based; design: dose 20 mg/kg, dosed compound name [14C]Sunitinib; conditions: in vivo, po; how it was run: as §3
[19] = Drug concentration in female albino rat uterus assessed as radioactivity per gram of tissue at 20 mg/kg administered as single dose via gastric gavage measured after 6 hrs by autoradiographic analysis; assay type: ADME, organism-based; design: dose 20 mg/kg, dosed compound name [14C]Sunitinib; conditions: in vivo, po
Kidney [20] = experiment: Drug concentration in female Lister Hooded pigmented rat kidney assessed as radioactivity per gram of tissue at 20 mg/kg administered as single dose via gastric gavage measured after 72 hrs by autoradiographic analysis; assay type: ADME, organism-based; design: dose 20 mg/kg, dosed compound name [14C]Sunitinib; conditions: in vivo, po; how it was run: as §1
[21] = Drug recovery in feces of female Sprague-Dawley rat at 15 mg/kg, po administered as single dose during 0 to 72 hrs by liquid scintillation counting; assay type: ADME, organism-based; design: dose 15 mg/kg, dosed compound name [14C]Sunitinib, route oral; conditions: in vivo
Thymus [22] = experiment: Drug concentration in female Lister Hooded pigmented rat thymus assessed as radioactivity per gram of tissue at 20 mg/kg administered as single dose via gastric gavage measured after 24 hrs by autoradiographic analysis; assay type: ADME, organism-based; design: dose 20 mg/kg, dosed compound name [14C]Sunitinib; conditions: in vivo, po; how it was run: as §1

Radiolabel recovery (Spleen [1]): 0.23 ugequiv
Radiolabel recovery (Liver [2]): 10.7 ugequiv
Radiolabel recovery [3]: 0.14 ugequiv
Radiolabel recovery (Rattus norvegicus): 82.5%
Radiolabel recovery (Adrenal [4]): 4.11 ugequiv
Radiolabel recovery (Small intestine): 0.06 ugequiv
Radiolabel recovery [5]: 31.8 ugequiv
Radiolabel recovery (Thymus [6]): 9.36 ugequiv
Radiolabel recovery [7]: 0.08 ugequiv
Radiolabel recovery [8]: 14.48 ugequiv
Radiolabel recovery [9]: 81.06 ugequiv
Radiolabel recovery (Zone of skin): 2.81 ugequiv
Radiolabel recovery [10]: 17.24 ugequiv
Radiolabel recovery (Lung): 16.19 ugequiv
Radiolabel recovery (Spleen [11]): 0.2 ugequiv
Radiolabel recovery (Adrenal [12]): 1.52 ugequiv
Radiolabel recovery (Brain): 0.52 ugequiv
Radiolabel recovery [13]: 4.8%
Radiolabel recovery (Cynomolgus monkey [14]): 0.6%
Tmax (Cynomolgus monkey [15]): 8 h
Cmax (Cynomolgus monkey [16]): 243 ngequiv/ml
Radiolabel recovery (Spinal cord): 0.19 ugequiv
Radiolabel recovery (Liver [17]): 19.89 ugequiv
Radiolabel recovery (Kidney [18]): 16.48 ugequiv
Radiolabel recovery [19]: 6.63 ugequiv
Radiolabel recovery (Kidney [20]): 0.19 ugequiv
Radiolabel recovery [21]: 71.1%
Radiolabel recovery (Thymus [22]): 0.88 ugequiv
SMILES: CCN(CC)CCNC(=O)c1c(C)[nH]c(/[14CH]=C2\C(=O)Nc3ccc(F)cc32)c1C.O=C(O)C[C@H](O)C(=O)O
